Experimental findings from ChEMBL document CHEMBL3259717, “Synthetic calanolides with bactericidal activity against replicating and nonreplicating Mycobacterium tuberculosis” (J Med Chem, 2014) are described below.

SMILES strings stand for the structures. In brackets after ≈: the same amount, converted by molar mass. Activity calls are given as the source filed them. No cut-off for these calls is given here.

In data set [1] the test system is Mycobacterium tuberculosis. In words: Bactericidal activity against wild type Mycobacterium tuberculosis H37Rv infected in IFN-gamma-stimulated primary human monocyte-derived macrophages assessed as reduction of log10CFU at 30 times MIC incubated for 7 days followed by compound washout measured after 3 weeks. It counts as functional. In outline:
(§1)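 Monocytes from healthy donors isolated by CD14 selection. Differentiated 2 weeks in 40% human plasma with 0.5 ng/mL GM-CSF and TNF-alpha, 10% O2. Then 5 ng/mL IFN-gamma overnight, infected with wild-type Mtb at MOI 0.1. Compound added at 24 h, 1% DMSO final, 7 days. Viability inspected visually; lysed in 0.55% Triton-X and plated on 7H11/OADC for CFU.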

Data set [2] is described as follows: Selectivity index, ratio of LD50 for human HepG2 cells to MIC90 for replicating form of Mycobacterium tuberculosis H37Rv. The class given is toxicity, cell-based. Particulars: read-out: Selectivity Index. In outline:
(§2)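 HepG2 in DMEM with 10% FBS, pyruvate, glutamine, HEPES and nonessential amino acids, seeded 3000 cells/well in 384-well plates. Compound for 2 days at 1% final DMSO. ATP read by CellTiter-Glo luminescence. LD50 = 50% drop in ATP signal vs DMSO. SI = LD50/MIC90 against replicating Mtb.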

Data set [3] concerns Mycobacterium tuberculosis. Nature of the data set: Bactericidal activity against wild type Mycobacterium tuberculosis H37Rv infected in IFN-gamma-stimulated primary human monocyte-derived macrophages assessed as reduction of log10CFU at 1 ug/mL incubated for 7 days followed by compound washout measured after 3 weeks. The class given is functional. In short, it runs like this: as §1

The subject of data set [4] is Mycobacterium tuberculosis. In words: Bactericidal activity against replicating form of wild type Mycobacterium tuberculosis H37Rv assessed as reduction of log10CFU at 0.6 ug/mL after 7 to 8 days. The class given is functional. In outline:
(§3)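 Wild-type Mtb single-cell suspension at OD 0.01 (R) or 0.1 (NR, in NR medium, 1% O2) in 96-well plates with compound for 7 days. Serial dilution in 7H9-ADN, plated on 7H11 agar with glycerol and OADC for CFU.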

In data set [5] the test system is Mycobacterium tuberculosis. In words: Antibacterial activity against replicating form of wild type Mycobacterium tuberculosis H37Rv assessed as growth inhibition after 7 days by high-throughput screening assay. It counts as functional. Particulars: 168 h. In outline:
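Wild-type H37Rv in 7H9 with glycerol, tyloxapol, ADN, in 96-well plates. Set up as the 384-well screen: OD580 0.01 start, compound in DMSO, 7 days at 37 °C, 20% O2, 5% CO2. OD580 read; MIC90 = 90% growth inhibition vs DMSO control.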

Data set [6] has as its system Mycobacterium tuberculosis. In words: Antibacterial activity against non-replicating form of wild type Mycobacterium tuberculosis H37Rv assessed as growth inhibition after 3 days by high-throughput screening assay. The class given is functional. Particulars: 72 h.
Data set [7] concerns Mycobacterium tuberculosis. Nature of the data set: Bactericidal activity against non-replicating form of wild type Mycobacterium tuberculosis H37Rv assessed as reduction of log10CFU at 0.6 ug/mL after 7 to 8 days. It counts as functional. In outline:
as §3

The nature of data set [8]: Cytotoxicity against human HepG2 cells assessed as decrease in ATP signal after 2 days by CellTiter-Glo assay. The class given is cell-based. Particulars: read-out: LD50. In short, it runs like this:
as §2

Data set [9] concerns Mycobacterium tuberculosis. Nature of the data set: Bactericidal activity against wild type Mycobacterium tuberculosis H37Rv infected in IFN-gamma-stimulated primary human monocyte-derived macrophages assessed as reduction of log10CFU incubated for 7 days followed by compound washout measured after 3 weeks. It counts as functional. In outline: as §1
A further data set concerns Candida albicans. In words: Fungicidal activity against Candida albicans at <= 25 ug/mL after 6 to 18 hrs. It counts as functional, organism-based. In outline:
(§4)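 Log-phase cultures in their own media (M. smegmatis 7H9/glycerol/tyloxapol; E. coli, P. aeruginosa LB; S. aureus Mueller-Hinton; C. albicans YM) diluted to OD 0.01 in 96-well plates. Compound or DMSO added. Incubated 8−48 h with shaking at 37 °C (Candida at 30 °C). OD600 read.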

Data set [10] relates to Mycolicibacterium smegmatis. In words: Antibacterial activity against Mycobacterium smegmatis assessed as growth inhibition at 10 ug/mL after 24 to 48 hrs relative to control. It counts as functional. The conditions noted are these: read-out: GI. In short, it runs like this:
as §4

Another data set has as its system Staphylococcus aureus. Nature of the data set: Bactericidal activity against Staphylococcus aureus ATCC 29213 at <= 25 ug/mL after 6 to 18 hrs. It counts as functional, organism-based. In short, it runs like this: as §4
Another data set has as its system Escherichia coli. In words: Bactericidal activity against Escherichia coli at <= 25 ug/mL after 6 to 18 hrs. It counts as functional, organism-based. In outline: as §4
The next data set deals with Pseudomonas aeruginosa. Nature of the data set: Bactericidal activity against Pseudomonas aeruginosa PAO1 at <= 25 ug/mL after 6 to 18 hrs. It counts as functional, organism-based. In outline:
as §4

For `CO[C@H]1/C=C/O[C@@]2(C)Oc3c(C)c(O)c4c(O)c(c(/C=N/N5CCN(C)CC5)c(O)c4c3C2=O)NC(=O)/C(C)=C\C=C\[C@H](C)[C@H](O)[C@@H](C)[C@@H](O)[C@@H](C)[C@H](OC(C)=O)[C@@H]1C` [RIFAMPIN], the log10cfu in [1] was determined as 1.
A word on the MIC90: it is the lowest concentration that inhibits either 90% of growth or 90% of the strains tested, depending on the study. Turning to `CCCc1cc(=O)oc2c1c1c(c3oc([N+](=O)[O-])cc32)C=CC(C)(C)O1`, in [2], the selectivity ratio is 8. Also, the log10cfu is given as 1.8 in [3], 3.1 in [4] and 2.6 in data set [7]. In addition, the figures for the MIC90 in data set [5] and in data set [6] were 0.3 µg/mL (≈ 0.844 µM) and 0.6 µg/mL (≈ 1.69 µM), respectively. The CC50 at 48 h in data set [8] worked out at 3 µg/mL (≈ 8.44 µM).
On to `CCCc1cc(=O)oc2c1c1c(c3oc([N+](=O)[O-])cc32)CCC(C)(C)O1`, for which the log10cfu in [9] worked out at 2; in data set [4], 2.6; in data set [7], 2.1. Moreover, the selectivity ratio in data set [2] was above 80. Also, the result in the data set on Candida albicans, with Staphylococcus aureus, in the data set with Escherichia coli and in the data set on Pseudomonas aeruginosa was inactive. In data set [10], the inhibition of growth at 10 µg/mL worked out at 20%. For the same compound, the MIC90 came to 0.6 µg/mL (≈ 1.68 µM) in data set [5] and 1 µg/mL (≈ 2.8 µM) in [6]. Besides, the CC50 at 48 h in data set [8] is above 50 µg/mL.
